One data set has as its target Cyp 2C9 (Homo sapiens, UniProt P11712). The following applies: 24 h, 10 μM.
Data set [1] has as its system hepatocytes. As to the kind of experiment: Apoptosis, cytochrome C biosensor in sentinel hepatocytes. The class given is cell-based, human. As to conditions: for Effect on hepatocellular apoptosis biosensor: 600 μM caffeine, 28 days.
The subject of data set [2] is human alpha- smooth muscle actin (alpha-SMA). Put plainly: Indirect immunofluorescence of alpha-SMA in SQL-SAL. The data set is classed as cell-based. In short, it runs like this:
(§1)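 Human liver model in a perfused microfluidic device: primary hepatocytes, EA.hy926, U937 and LX-2 cells, with the LX-2 cells in collagen. The LX-2 cells are transduced with pLVX-IRES-mito-mKate2 for identification. Perfusion at 5 µL/h with HMM plus 100 nM dexamethasone at 37℃, 5% CO2; test compound in 1% DMSO. On day 21, paraformaldehyde-fixed and stained by indirect immunofluorescence. Value is the ratio of average cellular antibody intensity in stellate versus non-stellate cells; equal-variance t-test.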

A further data set concerns LX2 cultures. The following applies: human.
Data set [3] relates to collagen type 1, alpha 2 (COL1A2). As to the kind of experiment: Indirect immunofluorescence of COL1A2 in SQL-SAL. The data set is classed as cell-based, human. The following applies: 30nM methotrexate, day 21, relative to vehicle control (p ≤ 0.05). In short, it runs like this:
as §1

In a further data set the test system is LX-2 stellate cells. As to the kind of experiment: LX-2 stellate cell migration in SQL-SAL. The class given is cell-based, human. The following applies: 30 nM methotrexate, days 4 and 7, vs vehicle control (p ≤ 0.05).
In data set [4] the test system is SQL-SAL. Put plainly: LDH leakage in efflux media of SQL-SAL devices. As to conditions: for Days with significant LDH release (p≤0.05): vs vehicle. For orientation: LDH in the medium is a marker of cell lysis.
For data set [5], the system named is SQL-SAL. As to the kind of experiment: Albumin secretion in efflux media of SQL-SAL devices.
Data set [6] concerns SQL-SAL. As to the kind of experiment: Urea secretion in efflux media of SQL-SAL devices.
The subject of data set [7] is SQL-SAL. As to conditions: human, 180 μM.
Data set [8] concerns SQL-SAL. As to the kind of experiment: SQL-SAL toxicity testing, overall response. As to conditions: 28μM troglitazone, over 21 days.
The nature of data set [9]: Albumin secretion in efflux media of SQL-SAL devices. The following applies: human.
In data set [10] the test system is hepatocytes. Put plainly: Mitochondrial-targeted ROS biosensor in sentinel hepatocytes. The data set is classed as cell-based, human. As to conditions: troglitazone, measured over 24 h.
A short description of data set [11]: Urea secretion in efflux media of SQL-SAL devices. The following applies: human.
For data set [12], the system named is hepatocytes. Put plainly: Bile. The data set is classed as cell-based, human. The following applies: 50 μM troglitazone, day 10 devices, 10-min intervals for 60 min, vs vehicle (1% DMSO).
The test system of data set [13] is hepatocytes. As to the kind of experiment: Hepatocyte area by HCA in SQL-SAL. The following applies: 200 μM trovafloxacin (40 × Cmax) with 1 μg/mL LPS.
The mark [14] stands for this setting: 28 μM troglitazone versus caffeine control.
The mark [15] stands for this setting: 180 μM troglitazone, starting at day 1 of treatment.

The text below walks through data of PMC4723301 (Experimental biology and medicine (Maywood, N.J.), 2015).

The structures appear in SMILES notation.

Chain of Cyp 2C9 (P11712 whole entry): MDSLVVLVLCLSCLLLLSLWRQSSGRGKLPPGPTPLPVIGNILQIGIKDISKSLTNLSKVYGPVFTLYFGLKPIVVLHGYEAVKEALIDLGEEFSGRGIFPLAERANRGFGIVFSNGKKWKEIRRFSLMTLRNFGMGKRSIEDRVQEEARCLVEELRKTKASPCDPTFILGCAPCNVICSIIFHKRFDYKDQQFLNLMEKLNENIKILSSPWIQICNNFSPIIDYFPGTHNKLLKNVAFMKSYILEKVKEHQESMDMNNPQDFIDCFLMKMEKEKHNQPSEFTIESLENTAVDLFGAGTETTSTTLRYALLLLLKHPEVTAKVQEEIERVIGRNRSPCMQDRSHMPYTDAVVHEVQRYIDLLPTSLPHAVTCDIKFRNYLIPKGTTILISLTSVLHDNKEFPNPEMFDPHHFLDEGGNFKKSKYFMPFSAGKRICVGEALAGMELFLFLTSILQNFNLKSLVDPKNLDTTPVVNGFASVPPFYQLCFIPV

Take `O=C(O)Cc1ccccc1Nc1c(Cl)cccc1Cl` [Diclofenac, diclofenac]: the “Metabolite found in efflux media (AUC)” value on Cyp 2C9 came out at 36943 ±28302.
`Cn1c(=O)c2c(ncn2C)n(C)c1=O` [caffeine]: the figures for the “Effect on hepatocellular apoptosis biosensor” value with hepatocytes [1] and with hepatocytes [1] (listed as Caffeine) were “no appreciable effect” and “no significant effect”, respectively.
In the case of `CN(Cc1cnc2nc(N)nc(N)c2n1)c1ccc(C(=O)N[C@@H](CCC(=O)O)C(=O)O)cc1` [methotrexate], in [2] (30nM methotrexate, day 21, relative to vehicle control (p ≤ 0.05)), the “Expression of human alpha-SMA in LX-2 stellate cells” value is reported as “increased”. Further, the “alpha-SMA expression in hepatocytes” value in data set [2] (methotrexate treatment) is “increased”. The maximum tolerated concentration in the data set on LX2 cultures came to 100 nM. Moreover, in [3], the “Expression of collagen, type 1, alpha 2 (COL1A2) in LX-2 stellate cells” value was “increased”. Also, in the data set with LX-2 stellate cells, the “LX-2 stellate cells proximal to the hepatocyte layer” value is recorded as “significantly accumulate”.
`CS(=O)(=O)Nc1ccc([N+](=O)[O-])cc1Oc1ccccc1` [nimesulide]: the Apoptotic hepatocytes entry with hepatocytes [1] (210 μM nimesulide (10 × Cmax)) is “rapid increase”. Further, the “Effect on LDH” value in the data set with SQL-SAL [4] (210 μM nimesulide (10 × Cmax)) is on record as “rapid release”. In addition, the Change in albumin result in the data set on SQL-SAL [5] (210 μM nimesulide (10 × Cmax)) was “decreases”. The Change in urea result in the data set with SQL-SAL [6] (210 μM nimesulide (10 × Cmax)) was “decreases”.
In the case of `Cc1c(C)c2c(c(C)c1O)CCC(C)(COc1ccc(CC3SC(=O)NC3=O)cc1)O2` (stereo not shown) [troglitazone], the “Acute toxicity produced within” value in the data set with SQL-SAL [7] was in the range of 2 to 4 days. Besides, the “Induction of apoptosis (loss of mitochondrial cytochrome C biosensor intensity) began on day” value was determined as 10 days with hepatocytes [1] (28 μM troglitazone) and 1 days with hepatocytes [1] (180 μM troglitazone). Moreover, the figures for the “Days with significant levels (p ≤ 0.05) of apoptosis, cytochrome C biosensor” value with hepatocytes [1] (troglitazone 28 μM) and in the data set on hepatocytes [1] (troglitazone 180 μM) were 16 to 28 days and 1 to 15 days, respectively. The Toxic response result in the data set with SQL-SAL [8] is “gradual and much delayed toxic response”. Besides, the “Overt cytotoxicity, measured as LDH release, delayed until day” value in the data set with SQL-SAL [4] (28 μM (4 × Cmax) troglitazone, continuous perfusion, vs 600 μM caffeine) came to 13 days. The “Overt cytotoxicity, measured as LDH release, found on day” value in the data set with SQL-SAL [4] (180 μM (30 × Cmax) troglitazone, continuous perfusion, vs 600 μM caffeine) was found to be 4 days. In addition, the “Peak LDH release” value with SQL-SAL [4] (troglitazone 180nM (30 × Cmax)) was about 4 days. The entries for the “Days with significant LDH release (p≤0.05)” value with SQL-SAL [4] (troglitazone 180nM (30 × Cmax)) and in the data set with SQL-SAL [4] (troglitazone 28 μM (4 × Cmax)) were 4 to 6 days and 13 to 15 days, respectively. In the data set with SQL-SAL [4] (troglitazone 28 μM (4 × Cmax)), the “Peak LDH loss” value is reported as about 13 days. Besides, the half-life at 28 μM in data set [9] was about 264 h; in data set [11], about 288 h. Further, the half-life at 180 μM in [9] and in data set [11] was about 72 h in each case. For the same compound, the Change in albumin entry in the data set on SQL-SAL [5] (setting [14]) was “gradual decrease”; in the data set with SQL-SAL [5] (setting [15]), “sharp decrease”. The “Days with significant decline in albumin secretion (p≤ 0.05)” value in the data set on SQL-SAL [5] (troglitazone 28 μM (4 × Cmax)) lay within 18 to 28 days; with SQL-SAL [5] (troglitazone 180μM (30 × Cmax)), 4 to 10 days. Besides, in the data set with hepatocytes [10], the “ROS, mitochondrial-targeted ROS biosensor” value is on record as “increase in ROS”. Also, the Change in urea result with SQL-SAL [6] (setting [14]) is recorded as “gradual decrease”; in the data set with SQL-SAL [6] (setting [15]), “sharp decrease”. Further, the “Days with significant decline in urea secretion (p ≤ 0.05)” value in the data set on SQL-SAL [6] (troglitazone 28 μM (4 × Cmax)) was 4 to 28 days; in the data set with SQL-SAL [6] (troglitazone 180μM (30 × Cmax)), 4 to 10 days. Besides, the “CMFDA uptake and canalicular efflux” value in the data set with hepatocytes [12] is “slower uptake and inhibition of efflux”.
Turning to `N[C@@H]1[C@H]2CN(c3nc4c(cc3F)c(=O)c(C(=O)O)cn4-c3ccc(F)cc3F)C[C@@H]12` [trovafloxacin], the LDH leakage entry in the data set on SQL-SAL [4] (200 μM (40 × Cmax) trovafloxacin co-incubated with 1 μg/mL LPS, 3 and 5 days) is listed as “Increased LDH leakage”. Further, the “Change in hepatocyte area” value in the data set on hepatocytes [13] is on record as “decrease in hepatocyte area”.

In general, half-life refers to the time needed for the level to fall by half in the phase considered. Low readings indicate rapid decline, high ones slow decline.
